Compound activity as filed in PubChem BioAssay.
CHT PAM: allosteric activators of human choline transporter CHT. Q9GZV3. CHT-expressing cells, membrane potential dye, choline EC20; stronger effect = higher value; LV-AA mutant CHT in HEK293 cells. B-score at 10 µM. hit rate 0.49% among 310,000. AID 488977;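 active means initial fluorescence not abnormally high and integrated response B-score, plate-corrected, over 3 SD above library mean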
TNAP inh hi DEA: inhibitors of human TNAP at high phosphate acceptor concentration; P05186; purified TNAP, CDP-star luminescence, 1 M DEA; inhibition, % at 20 µM; hit rate 0.03% among 200,000; AID 1135;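 active means over 50% inhibition of tissue-nonspecific alkaline phosphatase at 20 µM in the single-dose screen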
Target sequence (P05186 whole entry, looked up): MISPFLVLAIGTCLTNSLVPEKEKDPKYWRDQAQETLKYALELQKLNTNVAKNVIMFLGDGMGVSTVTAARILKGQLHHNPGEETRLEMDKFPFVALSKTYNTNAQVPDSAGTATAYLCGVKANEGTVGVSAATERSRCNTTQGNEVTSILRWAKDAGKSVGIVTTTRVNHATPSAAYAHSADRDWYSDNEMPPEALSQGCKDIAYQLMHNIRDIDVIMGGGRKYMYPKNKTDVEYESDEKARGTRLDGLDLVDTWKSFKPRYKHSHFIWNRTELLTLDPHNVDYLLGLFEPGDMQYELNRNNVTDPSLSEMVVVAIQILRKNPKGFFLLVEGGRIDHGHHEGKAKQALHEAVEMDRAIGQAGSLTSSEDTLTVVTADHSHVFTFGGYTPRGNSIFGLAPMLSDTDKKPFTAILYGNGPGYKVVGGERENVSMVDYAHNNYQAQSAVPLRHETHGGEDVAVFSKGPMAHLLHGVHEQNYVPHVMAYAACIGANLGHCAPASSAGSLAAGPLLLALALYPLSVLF
TNAP inh no acc: blocks human TNAP activity with no phosphate acceptor present. inhibition, % at 20 µM. AID 1012. P05186. purified TNAP, CDP-star luminescence, 30 min. hit rate 0.26% among 200,000;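 active means tissue-nonspecific alkaline phosphatase inhibition above about 50% at 20 µM in the single-dose screen, limit read from the data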
TNAP act hiacc: TNAP (human) activation, high acceptor | AID 1136 | purified TNAP, CDP-star luminescence, 1 M DEA, 30 min; stronger effect = higher value; 0 = EDTA background, 1 = DMSO-only activity | P05186 | 200,000 tested, under 10 active | activation factor at 20 µM;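 active means activation factor at least 2 at 20 µM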
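Measured by: Luminescent substrate turnover signal | Test system: Human TNAP | Input: TNAP 1/800 final | Dosing: 20 µM single point | Schedule: 30 min, room temperature | Controls: EDTA wells as negative control, DMSO wells as positive control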
ABCB6 inh 2: blocks the human ABCB6 transporter | Q9NP58 | K562-ABCB6 porphyrin accumulation, flow cytometry, 1 h; stronger effect = lower value | fluorescence ratio to DMSO, % at 10 µM | hit rate 0.19% among 360,000 | AID 602162;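 active means fluorescence ratio to DMSO below 75%, the collection mean minus 3 SD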;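 further: signal is porphyrin accumulated inside mitochondria; lower ratio means ABCB6 inhibition with less porphyrin fluorescence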
CHT block: inhibits the human high affinity choline transporter | CHT-expressing cells, membrane potential dye, choline response; stronger effect = lower value | hit rate 0.86% among 310,000 | AID 488975 | Q9GZV3 | B-score at 10 µM;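 active means B-score over 3 SD under the library average, and starting fluorescence ratio not unusually high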;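 further: choline stimulus applied at its EC90 after an EC20 pre-addition; B-score computed on integrated fluorescence ratio after choline addition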
ABCB6 blocker 1: inhibitors of human ABC transporter ABCB6. 700 tested, under 10 active. shares compounds with ABCB6 inh 2. K562-ABCB6 porphyrin accumulation, flow cytometry, 1 h; stronger effect = lower value. ratio response (% of DMSO), % at 10 µM;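 active means repeat-averaged ratio response below 75% of DMSO, the collection mean minus 3 SD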;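 further: median porphyrin fluorescence at 575 nm with 488 nm excitation from mitochondria; lower ratio means less porphyrin signal so ABCB6 inhibition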
Hits are given with their value; i = inactive; nt = no result given. Rows were chosen to be rich in hits. Some 1.4% of all compounds tested hit in one or more screens of this group.

SMILES	CHT PAM	TNAP inh hi DEA	TNAP inh no acc	TNAP act hiacc	ABCB6 inh 2	CHT block	ABCB6 blocker 1
c1ccc2c(c1)OC(CCCN1CCCCC1)c1ccccc1S2 (configuration not stated)	i	i	i	i	i	i	nt
CCOc1cc(CNc2ncnc3nc[nH]c23)ccc1OC	i	i	i	i	73.0	i	i
N#Cc1ccccc1OCC(=O)OCC(=O)NC1CCS(=O)(=O)C1 (configuration not stated)	nt	nt	nt	nt	i	nt	nt
CCCc1ccc(OCCNC(C)=O)cc1	i	nt	nt	nt	68	i	i
CC(C)(C)c1ccc(CC(=O)N2CCC2(C)C(=O)NS(=O)(=O)c2ccccc2Cl)cc1 (configuration not stated)	nt	nt	nt	nt	i	nt	i
COc1ccc(CNC(=O)C2=CCN(S(=O)(=O)c3ccc(C)cc3)CC2)cc1	i	nt	nt	nt	i	i	nt
O=C(NCCNC(=O)c1cc(Cl)ccc1Cl)c1ccccn1	i	nt	nt	nt	i	i	nt
COc1ccc(-c2cncc3nccn23)cc1OC	nt	nt	nt	nt	i	nt	nt
CC12CCC(C(=O)N(CCCCN3CCN(c4ccccn4)CC3)C1=O)C2(C)C (configuration not stated)	i	nt	nt	nt	58	i	i
CCOc1ccc(-c2cncc3nccn23)cc1	nt	nt	nt	nt	65	nt	i
CC(C)(C(=O)N1CCC1(C)C(=O)NS(=O)(=O)c1cccc(Cl)c1)c1ccccc1 (configuration not stated)	nt	nt	nt	nt	i	nt	i
O=C(NNC(=S)Nc1ccccc1)NNC(=S)Nc1ccccc1	i	i	i	i	i	i	nt
COc1cc(OC)cc(OC(=O)C2CCN(C(=O)c3ccc(F)cc3)CC2)c1	i	nt	nt	nt	i	i	nt
Cc1cc(C)nc(SCc2nc3nc(C)cc(C)n3c2Br)n1	i	i	i	i	i	i	nt
CCCCCC(O)(c1ccccc1)C(CN1CCOCC1)c1ccccc1 (configuration not stated)	i	nt	nt	nt	72.0	i	i
COc1ccccc1C(=O)Nc1ccnn1C1CCN(C(=O)c2ccoc2)CC1	i	nt	nt	nt	74	i	i
Fc1ccc(CNc2ncnc3cc(Cl)ccc23)cc1	i	nt	nt	nt	9.0	i	i
Nc1nc(SCCO)[nH]c(=O)c1NC(=O)c1ccccc1F	i	i	i	i	i	i	nt
CCc1ccc(CCC(=O)Nc2sc(C)c(C)c2C(=O)OC)o1	i	i	i	i	69.0	i	i
COc1ccccc1C(=O)Nc1ccnn1C1CCN(C2CCCCC2)CC1	nt	nt	nt	nt	i	nt	nt
CC(C)Oc1ccc(C(=O)NCc2cccs2)cc1	i	i	i	i	i	i	nt
CCCc1nc2ccc(NC(=O)c3cccs3)cc2c(=O)n1Cc1ccc(Cl)cc1	i	i	i	i	73	i	i
Cc1nn2c(NCCN3CCOCC3)c3c(nc2c1-c1ccccc1)CCCC3	i	nt	nt	nt	i	i	nt
CCc1nc(SCC(=O)N2CCN(C(=O)c3ccco3)CC2)c2c3c(sc2n1)CCCC3	i	i	i	i	28.0	i	i
CCCNC(=O)Cn1cnc2sc(C(=O)Nc3cc(OC)c(OC)c(OC)c3)c(C)c2c1=O	i	i	i	i	i	i	i
SMILES	CHT PAM	TNAP inh hi DEA	TNAP inh no acc	TNAP act hiacc	ABCB6 inh 2	CHT block	ABCB6 blocker 1
O=C(NC(=S)N1CCN(c2ccccc2)CC1)c1ccccc1	i	nt	nt	nt	i	i	nt
COC(=O)c1c(NC(=O)CCCC(=O)O)sc(C)c1C	i	i	i	i	i	i	nt
COc1ccc(NC(=O)CN2CCCCCC2)cc1OC	i	nt	nt	nt	73	i	i
COC(=O)C1CCN(C(=O)Cc2ccccc2OC)CC1	i	i	i	i	72.0	i	i
Cc1cccc(C)c1-n1nnnc1C(c1ccnc2ccccc12)N1CCCN(C(=O)OC(C)(C)C)CC1 (configuration not stated)	nt	nt	nt	nt	i	nt	nt
CC1(CNC(=O)C(=O)NCC2(C)CO2)CO1 (configuration not stated)	nt	nt	nt	nt	i	nt	nt
O=C(Nc1ccc(Br)cc1)c1cccnc1N1CCCCC1	i	i	i	i	73	i	i
O=C(CCC1CCCCC1)NCCS(=O)(=O)N1CCN(c2ccc(F)cc2)CC1	i	nt	nt	nt	i	i	nt
CCN(C[C@H]1N[C@@](CC)(C(=O)OC)[C@H]2C(=O)N(Cc3ccccc3)C(=O)[C@@H]12)C(=O)c1ccccc1	nt	nt	nt	nt	i	nt	nt
Cc1cccn2c(=O)c3cc(C#N)c(=O)n(Cc4cccnc4)c3nc12	nt	i	i	i	i	nt	nt
CCC[C@H]1CN(Cc2cccnc2)C(=O)[C@@H]1CC(=O)Nc1ccc(Br)cc1	nt	nt	nt	nt	i	nt	nt
COc1cc(C2=NOC(C(=O)N3CCCc4ccccc43)C2)cc(OC)c1OC (configuration not stated)	i	i	i	i	64	i	i
COc1cc2c(c(OC)c1OC)-c1c(cc(OC)c(OC)c1OC)C[C@H](C)[C@H](C)C2	i	nt	nt	nt	74.0	i	i
CN(C)S(=O)(=O)c1cccc(NC(=O)COC(=O)CCSc2ccc(Cl)cc2)c1	i	i	i	i	71	i	i
COc1cc(OC)c(C#N)c(S(=O)(=O)Cc2ccccc2)c1	i	i	i	i	68	i	i
OC[C@H]1O[C@@H](c2nc(-c3ccc(CN4CCOCC4)cc3)no2)[C@H](O)[C@@H](O)[C@H]1O	nt	nt	nt	nt	i	nt	nt
COCc1nnc(NC(=O)c2c(-c3c(Cl)cccc3Cl)noc2C)s1	i	nt	nt	nt	67	i	i
Cc1c(C(=O)N(Cc2ccccc2)Cc2cccs2)cnn1-c1ccc(Cl)cc1	i	nt	nt	nt	14	i	i
CCCCCCC(O)(c1ccccc1)C(CN1CCOCC1)c1ccccc1 (configuration not stated)	i	nt	nt	nt	i	i	nt
CCOc1ccc(C(=O)NCC(C)NC(=O)c2ccc(OCC)cc2)cc1 (configuration not stated)	i	nt	nt	nt	i	i	nt
O=C(Nc1ccc(-n2nncc2-c2ccco2)cc1)c1cccc(F)c1	i	i	i	i	58	i	i
O=C(OCC(=O)N1CCN(c2ccccc2)CC1)c1ccc2ccccc2n1	i	i	i	i	74.0	i	i
CN(C)C(=O)c1cn(-c2ccccc2)nc1-c1cc2ccccc2o1	i	i	i	i	35.0	i	i
CCc1ccc(NC(=O)C(=O)NCCOc2ccccc2Cl)cc1	i	i	i	i	i	i	nt
O=C1C(C=Nc2ccccc2)=C(O)c2ccccc21	i	i	i	i	71	i	i
CC1=NN(c2ccccc2)C(=O)C1=Cc1ccccc1	nt	nt	nt	nt	i	nt	nt
COc1ccc(NC(=O)CSc2nnc(-c3ccccn3)n2N)c(OC)c1	i	i	i	i	73.0	i	i
O=C(N/N=C\c1ccccc1)c1ccccc1-n1cccc1	i	i	i	i	i	i	nt
O=C(Nc1ccc(Nc2ccccc2)cc1)Nc1ccccc1Cl	i	nt	nt	nt	10.0	i	i
CC(=O)c1cccc(NC(=O)C2(C)Cc3c(-c4cccc(C(F)(F)F)c4)ccnc3O2)c1 (configuration not stated)	nt	nt	nt	nt	i	nt	i
